For data set [1], the system named is SH-SY5Y. Description: Neuroprotective activity against MPP+-induced injury in human SH-SY5Y cells assessed as cell viability at 50 uM preincubated for 16 hrs followed by MPP+ addition measured after 8 hrs (reference value: 40.71 to 55.85%). The class given is functional. As to conditions: read-out: Activity.
The test system of data set [2] is H9c2. The experiment in a line: Cardioprotective activity against H2O2-induced injury in rat H9C2 cells assessed as increase in cell viability preincubated for 24 hrs followed by H2O2 addition measured after 24 hrs by MTT assay. Background: Tetrazolium assays rely on reduction of a dye to a coloured formazan, in cell work by metabolically active cells.
Data set [3] has as its system SH-SY5Y. The experiment in a line: Neuroprotective activity against MPP+-induced injury in human SH-SY5Y cells assessed as cell viability at 5 uM preincubated for 16 hrs followed by MPP+ addition measured after 8 hrs (reference value: 40.71 to 55.85%). The class given is functional. As to conditions: read-out: Activity.
For data set [4], the system named is SH-SY5Y. Description: Induction of autophagy in human SH-SY5Y cells transfected with GFP-LC3 at 5 uM by MDC staining-based fluorescence microscopic method. Type of data set: functional, cell-based.
Data set [5] can be described thus: Cytotoxicity against human SH-SY5Y cells assessed as inhibition of cell growth at 50 uM after 72 hrs by MTT assay relative to control. Type of data set: cell-based.
Data set [6] is described as follows: Cytotoxicity against human MCF7 cells assessed as inhibition of cell growth at 50 uM after 72 hrs by MTT assay relative to control. The class given is cell-based.
The test system of data set [7] is H9c2. Description: Cardioprotective activity against H2O2-induced injury in […] H9C2 cells assessed as increase in cell viability preincubated for 24 hrs followed by H2O2 addition measured after 24 hrs by MTT assay. The class given is functional, cell-based. As to conditions: Rattus norvegicus. The procedure, abridged:
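H9c2 cardiomyocytes injured with H2O2; cell viability read-out, with diazoxide as positive control.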

For data set [8], the system named is SH-SY5Y. Description: Induction of autophagy in human SH-SY5Y cells at 12.5 to 50 uM after 24 by MDC staining-based flow cytometric method. The class given is functional, cell-based. The method, boiled down: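 SH-SY5Y cells were treated with compound for the indicated times, then stained with monodansylcadaverine. The MDC-positive cell ratio was measured by flow cytometry as the quantitative autophagy read-out.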
In general terms: Flow cytometry measures light scatter and fluorescence of single cells or particles in a stream.

Active and inactive are the calls of the source. No cut-off for these calls is given here.

What is called EC50 is the concentration at which the effect is half-maximal. In the case of `COc1cc(OC)c2c(=O)c(Cc3cccs3)coc2c1`, the viability at 50 µM in the data set on SH-SY5Y [1] is 42.2%. The EC50 with H9c2 [2] was found to be 74.3 µM. Also, in the data set with SH-SY5Y [3], the viability at 5 µM was 37.8%.

With `COc1ccc(Cc2coc3cc(O)ccc3c2=O)cc1`, the EC50 in the data set with H9c2 [2] was determined as 32.1 µM.

For `COc1ccccc1Cc1coc2cccc(O)c2c1=O`, the EC50 with H9c2 [2] was over 100 µM.

For the molecule `COc1ccc(Cc2coc3cc(OCC=C(C)C)cc(O)c3c2=O)cc1`, in the data set on H9c2 [2], the EC50 is over 100 µM.

Take `COc1cccc(Cc2coc3cc(O)cc(O)c3c2=O)c1`: in the data set on H9c2 [2], the 50% effective concentration (EC50) is over 100 µM.

Consider `COc1ccc(Cc2coc3cc(OCCCCCl)cc(O)c3c2=O)cc1`, for which the EC50 in the data set with H9c2 [2] was over 100 µM.

As for `COc1ccccc1Cc1coc2cc(O)cc(O)c2c1=O`, in the data set with H9c2 [2], the EC50 is 24.4 µM.

On to `COc1ccc(Cc2coc3cc(OCCCl)cc(O)c3c2=O)cc1`, for which, in the data set with H9c2 [2], the EC50 was over 100 µM.

`COc1ccc(Cc2coc3cccc(O)c3c2=O)cc1`: the EC50 in the data set with H9c2 [2] is over 100 µM.

As to `COc1ccccc1Cc1coc2cc(O)ccc2c1=O`, the viability at 50 µM in the data set on SH-SY5Y [1] came out at 37.5%. The half-maximal effective concentration (EC50) in the data set on H9c2 [2] was found to be 12.7 µM. Moreover, the viability at 5 µM in the data set with SH-SY5Y [3] was found to be 38.1%.

Regarding `COc1ccc(Cc2coc3cc(O)cc(O)c3c2=O)cc1`, the EC50 with H9c2 [2] is over 100 µM.

As for `COc1cc(OC)c2c(=O)c(Cc3ccc(Cl)c(Cl)c3)coc2c1`, in the data set with SH-SY5Y [4], the outcome was Active. The viability at 50 µM in the data set on SH-SY5Y [1] came to 48.9%. Also, the EC50 in the data set on H9c2 [2] amounted to 23.8 µM. Moreover, in the data set on SH-SY5Y [3], the viability at 5 µM came to 62.4%.

As to `COc1ccc(Cc2coc3cc(OC(C)=O)cc(O)c3c2=O)cc1`, in the data set with H9c2 [2], the EC50 is over 100 µM.

Regarding `O=c1c(Cc2ccc(C(F)(F)F)cc2)coc2cc(O)cc(O)c12`, the EC50 in the data set on H9c2 [2] came out at 12.7 µM.

As to `COc1cc(OC)c2c(=O)c(Cc3ccc(C(F)(F)F)cc3)coc2c1`, the concentration giving a half-maximal response (EC50) in the data set with H9c2 [2] was over 100 µM.

Regarding `COc1ccc(Cc2coc3cc(OC)cc(OC)c3c2=O)cc1`, the EC50 with H9c2 [2] was over 100 µM.

One may read the inhibition as the drop in the measured response relative to a control, in per cent. Regarding `COc1cc(OC)c(OC)cc1Cc1coc2cc(O)cc(O)c2c1=O`, the inhibition at 72 h, 50 µM in data set [5] was 15.3%; in data set [6] it was 49.5%. Further, the viability at 50 µM in the data set on SH-SY5Y [1] was 48.4%. Further, the EC50 with H9c2 [7] stood at 15.7 µM. The viability at 5 µM with SH-SY5Y [3] amounted to 62.1%.

On to `CCC(=O)Oc1cc(O)c2c(=O)c(Cc3ccc(OC)cc3)coc2c1`, for which, in the data set on H9c2 [2], the half-maximal effective concentration (EC50) was over 100 µM.

Turning to `COc1ccc(Cc2coc3cc(O)cc(O)c3c2=O)cc1OC`, the outcome with SH-SY5Y [4] and in the data set with SH-SY5Y [8] was Active. In addition, the viability at 50 µM with SH-SY5Y [1] was 60.9%. Further, the EC50 in the data set with H9c2 [2] stood at 12.1 µM. Further, the viability at 5 µM in the data set on SH-SY5Y [3] was determined as 60.3%.

Take `COc1ccc(Cc2coc3cc(OC(=O)N(C)C)cc(O)c3c2=O)cc1`: in the data set with SH-SY5Y [1], the viability at 50 µM was determined as 35.5%. For the same molecule, the EC50 in the data set with H9c2 [2] came to 19.9 µM. Moreover, the viability at 5 µM in the data set on SH-SY5Y [3] is 42.5%.

Values taken from ChEMBL document CHEMBL3997823, “New homoisoflavonoid analogues protect cells by regulating autophagy” (Bioorg Med Chem Lett, 2017).
